Results collected from several papers.
Target: 3',5'-cyclic-AMP phosphodiesterase 4B (PDE4B, Homo sapiens, UniProt Q07343)
Observed: enzyme activity
Mode: inhibitor

CN1C(=O)c2c(nn(Cc3ccc(-c4cccc(F)n4)cc3)c2Nc2ccccc2)N2C1=N[C@@H]1CCC[C@@H]12  IC50: > 0.1 µM
CC(C)CC(=O)c1ccc(OC(F)F)c(O[C@@H]2CCOC2)c1  IC50 (radiometric): 0.089 µM
CSc1ccc(/C=C2/C(C)=C(CC(=O)O)c3cc(F)ccc32)cc1  IC50: > 100 µM
COc1ccc(C2=NN(C3CCCCCC3)C(=O)C3CC=CCC23)cc1-c1ccc(C(=O)N2CC[C@@H](O)C2)cc1 (mixture of isomers)  Ki: 2 µM
CCn1c(-c2nc3ccc(C(=O)N4CCCC(N)C4)cc3n2C)cc2ccccc21 (centres unmarked)  IC50: 25.1 µM
COc1ccc([C@@H]2CN(C(=O)[C@@H](O)CO)C[C@@]2(C)[C@@H](C)O)cc1OC1CN(c2ccc(C)cn2)C1  IC50: 9e-05 µM
COc1ccc(C2=NN(C3CCCCCC3)C(=O)C3CC=CCC23)cc1-c1ccc(C(=O)N2CCC[C@@H]2C(N)=O)cc1 (mixture of isomers)  Ki: 6.31 µM
CCn1c(-c2nc3cc(C(=O)N4CCC[C@@H](N)C4)cc(OC)c3n2C)cc2cccnc21  IC50: 6.31 µM
